Experimental data published in PMC3254186 (Frontiers in Pharmacology, 2011).
Substitutions are numbered along the chain they refer to.

What was measured:
Type in all cases: cell-based
[1] = biological target: T1, Kir1.1 (Rattus norvegicus, UniProt P35560); experiment: Two-electrode voltage clamp in Xenopus oocytes, Kir1.1
T1 sequence (P35560 1-391): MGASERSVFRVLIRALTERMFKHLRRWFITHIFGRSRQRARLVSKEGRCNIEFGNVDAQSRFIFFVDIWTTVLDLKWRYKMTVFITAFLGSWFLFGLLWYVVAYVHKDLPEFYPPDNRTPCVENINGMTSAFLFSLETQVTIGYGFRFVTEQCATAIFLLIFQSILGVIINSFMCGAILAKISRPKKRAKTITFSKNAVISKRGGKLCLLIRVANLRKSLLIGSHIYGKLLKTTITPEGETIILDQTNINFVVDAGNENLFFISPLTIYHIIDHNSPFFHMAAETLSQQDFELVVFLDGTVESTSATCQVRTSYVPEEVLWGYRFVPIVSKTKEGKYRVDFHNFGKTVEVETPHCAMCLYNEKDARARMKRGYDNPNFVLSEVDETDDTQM
Summary of the method: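 Stage V–VI Xenopus oocytes were defolliculated with 1 mg/mL collagenase and injected with 0.5–10 ng cRNA. They were kept at 16°C in modified L-15 for 24–72 h. Two-electrode voltage clamp at 20–23°C: held at −75 mV and stepped to −120 mV for 200 ms every 5 s, with current at −120 mV tracked over time. Test compound (50 μM) was perfused, then 2 mM Ba2+. Time constant of inhibition derived.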

[2] = biological target: T2, Kir1.1 (S44D) (Rattus norvegicus, UniProt P35560, S44D); experiment: Tl+ flux assay, tetracycline-inducible Kir1.1-S44D T-REx-HEK-293 cells; conditions: IC50 Kir1.1, Tl+ flux, mean ± SEM (n = 3)
T2 sequence (P35560 1-391 S44D): T1 sequence (P35560 1-391) with S44D
Summary of the method: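 Monoclonal C1 T-REx-HEK-293 Kir1.1-S44D cells were grown in DMEM with 10% FBS, penicillin/streptomycin, 5 μg/mL blasticidin S and 250 μg/mL hygromycin. Channel expression was induced overnight with tetracycline. Cells were loaded with FluoZin-2 and pre-treated with test compound from 1:3 serial dilutions. Extracellular Tl+ was then added and fluorescence imaged kinetically at 20–23°C. CRC, mean ± SEM, n = 3.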

[3] = system: Kir1.1; experiment: Whole-cell patch clamp, Kir1.1; conditions: 20 μM, n = 5
[4] = biological target: T3, Kir2.3 (Homo sapiens, UniProt P48050); experiment: Whole-cell patch clamp, T-REx-HEK-293-Kir2.3 cells
T3 sequence (P48050 1-445): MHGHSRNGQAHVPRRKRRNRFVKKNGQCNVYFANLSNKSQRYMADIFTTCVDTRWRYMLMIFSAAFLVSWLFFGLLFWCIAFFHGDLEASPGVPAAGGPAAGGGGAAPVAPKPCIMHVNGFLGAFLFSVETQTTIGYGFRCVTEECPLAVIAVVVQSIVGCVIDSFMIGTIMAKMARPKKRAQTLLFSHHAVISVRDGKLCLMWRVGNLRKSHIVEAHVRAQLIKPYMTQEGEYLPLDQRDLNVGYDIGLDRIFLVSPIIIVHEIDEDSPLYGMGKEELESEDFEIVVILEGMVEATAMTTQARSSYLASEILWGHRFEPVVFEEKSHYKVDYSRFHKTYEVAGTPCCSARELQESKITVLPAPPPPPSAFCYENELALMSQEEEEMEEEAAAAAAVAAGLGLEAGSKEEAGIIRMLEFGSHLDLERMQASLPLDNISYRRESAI
Summary of the method: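 Monoclonal T-REx-HEK-293-Kir2.3 cells were patched after overnight induction with tetracycline (1 μg/mL). Pipette: 135 mM KCl, 1 mM MgCl2 (reduced against rundown), 1 mM EGTA, 10 mM HEPES, 2 mM Na2ATP, pH 7.3. Bath: 135 mM NaCl, 5 mM KCl, pH 7.4. Held at −75 mV and ramped −120 to 120 mV every 5 s, at 20–23°C. Test compound was bath-applied, then 2 mM BaCl2. CRC n = 4–6. τ taken from the time course.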

In the case of `Cc1ccc(OCC(O)Cn2c(=N)n(Cc3ccccc3)c3ccccc32)cc1` (stereo not drawn) [Compound 1, 1-(3-benzyl-2-imino-2,3-dihydro-1H-benzo[d]imidazol-1-yl)-3-(p-tolyloxy)propan-2-ol], the “time constant of Kir1.1 inhibition” value ([1]; TEVC oocytes, 50 μM, n = 8) is reported as 95 ± 15 s, the inhibition at 50 µM ([1]; read-out: inhibition of Kir1.1) is reported as 4.3 ± 1.7% and the IC50 [2] is reported as 10.8 ± 3.8 µM. The “inhibition of Kir1.1” value [3] was 49.5 ± 0.03%, the IC50 ([4]; IC50 Kir2.3, whole-cell patch clamp, T-REx-HEK-293-Kir2.3) was ~1 µM and the “time constant for inhibition of Kir2.3” value ([4]; whole-cell patch clamp, 30 μM, mean ± SEM, n = 4) was 23 ± 2 s.
